Converted amounts (≈) assume the structure as drawn.

What all share (type): functional
The subject of test [1] is Streptococcus pneumoniae. The test is described as follows: Antimicrobial activity against drug-resistant Streptococcus pneumoniae isolate 3243 after 20 passages by multi-step resistance selection technique. A digest of the protocol:
(§1)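 Daily serial passage in subinhibitory drug levels in 1 ml cation-adjusted Mueller-Hinton broth with 5% lysed horse blood; fresh broth for tigecycline. Each day, 10 μl were taken from the tube one to two dilutions below the MIC whose turbidity matched the growth control, and used to set the next MIC. […] MIC by macrodilution.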

Test [2] deals with Streptococcus pneumoniae. The test is described as follows: Antimicrobial activity against drug-resistant Streptococcus pneumoniae isolate 3676 after 50 passages with moxifloxacin measured after 10 antibiotic-free subculture by multi-step resistance selection technique.
The subject of test [3] is Streptococcus pneumoniae. The test is described as follows: Antimicrobial activity against drug-resistant Streptococcus pneumoniae isolate 2527 after 14 passages with gemifloxacin measured after 10 antibiotic-free subculture by multi-step resistance selection technique. A digest of the protocol: (§2)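 Mutants selected by daily broth passage in subinhibitory drug in cation-adjusted Mueller-Hinton broth with 5% lysed horse blood. Stability was tested by 10 daily passages on blood agar without antibiotic, then macrodilution MIC.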

Test [4] concerns Streptococcus pneumoniae. The test is described as follows: Antimicrobial activity against drug-resistant Streptococcus pneumoniae isolate 2527 by NCCLS M7-A7 method.
Test [5] deals with Streptococcus pneumoniae. The test is described as follows: Antimicrobial activity against drug-resistant Streptococcus pneumoniae isolate 2527 after 50 passages by multi-step resistance selection technique. The gist of the method: as §1
The subject of test [6] is Streptococcus pneumoniae. The test is described as follows: Antimicrobial activity against drug-resistant Streptococcus pneumoniae isolate 1076 after 14 passages with Telithromycin measured after 10 antibiotic-free subculture by multi-step resistance selection technique. A digest of the protocol:
as §2

In test [7] the test system is Streptococcus pneumoniae. The test is described as follows: Antimicrobial activity against drug-resistant Streptococcus pneumoniae isolate 1076 after 35 passages by multi-step resistance selection technique. A digest of the protocol: as §1
Test [8] has as its system Streptococcus pneumoniae. The test is described as follows: Antimicrobial activity against drug-resistant Streptococcus pneumoniae isolate 1076 by NCCLS M7-A7 method.
For test [9], the system named is Streptococcus pneumoniae. The test is described as follows: Antimicrobial activity against drug-resistant Streptococcus pneumoniae isolate 3009 after 21 passages with gemifloxacin measured after 10 antibiotic-free subculture by multi-step resistance selection technique. The gist of the method: as §2
Test [10] concerns Streptococcus pneumoniae. The test is described as follows: Antimicrobial activity against drug-resistant Streptococcus pneumoniae isolate 3009 after 19 passages by multi-step resistance selection technique. A digest of the protocol:
as §1

Test [11] concerns Streptococcus pneumoniae. The test is described as follows: Antimicrobial activity against drug-resistant Streptococcus pneumoniae isolate 3676 after 50 passages by multi-step resistance selection technique. The gist of the method: (§3)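 Daily serial passage in broth at subinhibitory drug levels: 1 ml cation-adjusted Mueller-Hinton broth with 5% lysed horse blood; fresh broth for tigecycline. Each day 10 μl inoculum taken from the tube one to two dilutions below MIC matching growth-control turbidity, used to set next MIC. Continued until ≥8-fold MIC rise, minimum 14, maximum 50 passages; MIC read by macrodilution.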

In test [12] the test system is Streptococcus pneumoniae. The test is described as follows: Antimicrobial activity against drug-resistant Streptococcus pneumoniae isolate 3665 after 38 passages with moxifloxacin measured after 10 antibiotic-free subculture by multi-step resistance selection technique.
Test [13] relates to Streptococcus pneumoniae. The test is described as follows: Antimicrobial activity against drug-resistant Streptococcus pneumoniae isolate 3665 after 38 passages by multi-step resistance selection technique. The gist of the method: as §3

Broadly, the MIC is the lowest concentration that inhibits growth of the organism. Low values mean a more susceptible organism, high ones a less susceptible organism. As for `COc1c(N2C[C@@H]3CCCN[C@@H]3C2)c(F)cc2c(=O)c(C(=O)O)cn(C3CC3)c12` [MOXIFLOXACIN], the minimal inhibitory concentration (MIC) in [1] was 1 µg/mL (≈ 2.49 µM); in [2], 8 µg/mL (≈ 19.9 µM); in test [3], 8 µg/mL (≈ 19.9 µM); in test [4], 2 µg/mL (≈ 4.98 µM); in test [5], 8 µg/mL (≈ 19.9 µM); in [6], 1 µg/mL (≈ 2.49 µM). Moreover, the minimal inhibitory concentration (MIC) in test [7] came out at 8 µg/mL (≈ 19.9 µM); in test [8], 1 µg/mL (≈ 2.49 µM); in test [9], 2 µg/mL (≈ 4.98 µM); in test [10], 2 µg/mL (≈ 4.98 µM); in test [11], 8 µg/mL (≈ 19.9 µM); in test [12], 1 µg/mL (≈ 2.49 µM). Further, the MIC in test [13] worked out at 1 µg/mL (≈ 2.49 µM).
